Data: the EternaBench riboswitch data

Tested on: MS2 coat protein
Test: apparent Kd, MS2 coat protein; higher = weaker binding; RNA-MaP array; FMN 200 µM where present
How it was run: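 Green signal was scaled to red-channel RNA signal and control-cluster median Fmax, and the apparent Kd was taken as the median of filtered per-cluster binding-curve fits. The binding series used SNAP-549-labelled MS2 coat protein from 0.7 or 1.5 nM, doubling to 3 µM, on designs transcribed by stalled E. coli RNA polymerase on Illumina sequencing-chip clusters. Each series ran without and then with constant ligand in 100 mM Tris-HCl pH 7.5, 80 mM KCl, 4 mM MgCl2, BSA, DTT, yeast tRNA and Tween-20.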

[1] = designed as: OFF switch for flavin mononucleotide, no ligand
[2] = ligand present: flavin mononucleotide, designed as: OFF switch for flavin mononucleotide
[3] = designed as: ON switch for flavin mononucleotide, no ligand
[4] = ligand present: flavin mononucleotide, designed as: ON switch for flavin mononucleotide

Sequence | apparent Kd [1] | apparent Kd [2] | apparent Kd [3] | apparent Kd [4]
ACCAUUUACUAAUCCUCUAUACAUGAGGAUCACCCAUGUUUUGAGGAUAUCAUCGUUCGCCGCGUUGAGAAGGCAAAACAUUCG | 18.7 nM | 52.9 nM | – | –
AAGACACAUGAGGAUCACCCAUGUCAAGAGAGACGAGGAUAUCUGAAAAAAAAAAAAAAAGGAGAAGGCGUGAAAA | – | – | 109 nM | 51.1 nM
CGGCACCAAGGAUAUACAUGAGGAUCACCCAUGUUUUUUGGGCCCUUAAAAUCUACGUGUAGAAGGUGGGUCGA | 49.9 nM | 56.9 nM | – | –
CUCGGACAUGAGGAUCACCCAUGUGAGGAUAUGGUGCUAUCGUCAUUAGACGAUUGCGUUAGAAGGCAUAUUUU | 28.7 nM | 27.1 nM | – | –
GGUUAGAAAGGAUAUACAUGUCGUGAGACAUCUUGCACCUAACAUGAGGAUCACCCAUGUAGAAGGUUCAAGCC | 17.4 nM | 30.5 nM | – | –
CAGCCCUGAGGAUAUCCAUCCUUGUACAUGAGGAUCACCCAUGUUUCCCUCUGGGCUUUCGGAGAAGGCAGGUAUC | 61 nM | 61.7 nM | – | –
CGGUCGAUAUCAGGAUAUCGAUUAAUUACAUGAGGAUCACCCAUGUUGACAAGGAAUAUAACAUGCGAGAAGGGAUUACGAUCG | – | – | 10.1 nM | 8.45 nM
ACAUGAGGAUCACCCAUGUUCACAUAGGAUAUUGAUUAUAUUGGUUUAAGAAUAGUAAUUGACCACAAGAAGGAUGCCUGAUCU | – | – | 12.2 nM | 9.7 nM
CCCUGAGACCGGUUAAUUGGCUGAUAGGAUAUCCUCGGACAUGAGGAUCACCCAUGUUAACUAUUGGAGAAGGGUCAGCGAAAG | – | – | 448 nM | 216 nM
CCAGCGUGUGUGAGGAUAUGCUGGUCCUUGGAUCAGCAGAAGGCACAUGAGGAUCACCCAUGUGAGAGCGUUGG | 19.6 nM | 86.1 nM | – | –
AAUCUGUGAGGAUAUGGUGAGUAGUGCCUGAGCGCUGCUCACCAGAAGGCACAUGAGGAUCACCCAUGUAUGAC | 34.2 nM | 153 nM | – | –
UUAAUUAUACAAGGAUAUCUAUUGUUGUUUCGACUUACAUGAGGAUCACCCAUGUUAAUAUGUUUAGAGAAGGUGUAUUUUCAG | – | – | 55.1 nM | 35.8 nM
GCCAGUUAUGUAGGAUAUGCGAAGCGAGCCUGAGCAGAAGGACAUGAGGAUCACCCAUGUAUUGCGGUUUGAGUACUGAUCGCU | 27.9 nM | 107 nM | – | –
GACAUUAUAGGAUAUACAUGAGGAUCACCCAUGUCCGGCGGCCACCGCCAUUCACUGUGUAGAAGGGUAGUUUG | 87.9 nM | 68.8 nM | – | –
GGCUGUCUCGCAGGAUAUGCUGAUCAGAAACUAGCAGAAGGGUGAUCCAGUCGAGGUUUGACAUGAGGAUCACCCAUGUGGAGU | – | – | 29.4 nM | 55.8 nM
AGGUCAACCACAGGAUAUGGCUAGCAUAGCUAGCCAGAAGGGUGGUCAUUUCCAUGUAAAUACAUGAGGAUCACCCAUGUAUCC | – | – | 126 nM | 41.1 nM
AUCGGGAGAGGAUAUACAUGAGGAUCACCCAUGUUGGGAACAUCGGUUUGUUAGUUUCGUAGAAGGCUCGGGCG | 45.5 nM | 59.6 nM | – | –
GUAGUGUAUGUAGGAUAUGUGAAGGAAACAUUUACAGAAGGACAUGAGGAUCACCCAUGUAUUACAGUCAGCAAUCUGACUGUU | 23.6 nM | 41.2 nM | – | –
CGCUAGUCAGGAUAUACGCACAUGUCACCAGACGUGAAGGGACAUGAGGAUCACCCAUGUAGAAGGGACUAGCA | 87.9 nM | 203 nM | – | –
GCCGAAAAUGUGAGGAUAUACCUAUGGAUACAUAGGUAGAAGGCACAUGAGGAUCACCCAUGUUCCUCAUCGGC | 114 nM | 435 nM | – | –
AAUGAGUUUCUCACACUGUUCACAUGAGGAUCACCCAUGUACAGAAGGUAGAGACUUCCGGUCGCUAAGGAUAUGUAGAGGGUC | 5.05 nM | 6.01 nM | – | –
CAAUUUAUGUCAGGAUAUACAAUACAAUGAUUAGUAGAAGGGAUUAAUACAUGAGGAUCACCCAUGUCAUGUGUCAUCGUACCC | 28.1 nM | 23.3 nM | – | –
AUUGUUCGAGAGAAGGGAACAUGAGGAUCACCCAUGUUACCUCACCUGGUGACGGAACUCCAAGUUCAGGAUAUCUCGAGCGAU | 5.63 nM | 8.59 nM | – | –
UUACUAUUACAGAAGGUUAAAUAAUAUAUAAAUGAAGGAUAUGUAACAUGAGGAUCACCCAUGUUUCACCCACAUGAGGAUCAC | 13.9 nM | 12 nM | – | –

Sequence | apparent Kd [1] | apparent Kd [2] | apparent Kd [3] | apparent Kd [4]
AAACAUGUCCGAGGAUAUCUGAGAUCAUUUUCAAGAGAAGGCGGACAUGAGGAUCACCCAUGUCUCUCCUCAUCAACUCCACAU | 7.47 nM | 39.1 nM | – | –
AUGUUUCAUGUAGGAUAUGCAUAGCGUUGCUAUGCAGAAGGACAUGAGGAUCACCCAUGUAUAUUAUCAUUACAUAUCAUACAU | 45.7 nM | 546 nM | – | –
GGAUGACAAAGUCAUCCAAUUCGAACAUGAGGAUCACCCAUGUAGGAUAUGCUACUCAAAGAGUAGCAGAAGGACAUGUGCUUU | 37.7 nM | 167 nM | – | –
AGUACCAUGUAGAAGGGAUAUCUCAAAGAGAUAUCAGGAUAUACAUGAGGAUCACCCAUGUAAAUGUACUCCAGGAAACUGGAA | 19.8 nM | 55.3 nM | – | –
GUUUCACAUGAGGAUCACCCAUGUGAGGAUAUCUAUUUGUUAACCGUAGUUAAUAGAUAGAGAAGGCGCGUGAU | 69 nM | 74.5 nM | – | –
GUCAGCUCGUGAGGAUAUACAACACUGCUGCGGCAGUGUAUUAAGAUCACAUGAGGAUCACCCAUGUAGAAGGCACGAGCUGAU | 13.7 nM | 262 nM | – | –
GAGAAGAGUAUAGGAUAUUAAGAAACAUGAGGAUCACCCAUGUAGUGAGUGUGAGAAGGGUAGGAGGUGGUAGGAGGAUCCAGG | – | – | 22.3 nM | 16.4 nM
CCAUAUAACUGAGGAUAUGAUCACCACUAACAUUCAGAAGGCAGACAUGAGGAUCACCCAUGUGAUUUCUCAAUAUUAUACAUC | 572 nM | 363 nM | – | –
AGCCAAAUAGGAUAUGCCCGGGAUAACAUGAGGAUCACCCAUGUGACCGAUUCAUGUCCUGCAGAAGGAUUUGGGA | 13.2 nM | 24.4 nM | – | –
GCCGCCCGAUCUGGCUUUUGGGCUAGAAGGGCAUAUGUGGUUCAGGACAUGAGGAUCACCCAUGUGCAGGAUAUAGCCCACCGC | 25.1 nM | 53 nM | – | –
UAAGAGCGAGGAUAUACGUCGCUGGUCCGGAUGGACGCAUGACAUGAGGAUCACCCAUGUAGAAGGCGCAAAAC | 22.9 nM | 73.3 nM | – | –
UGUUGUAUUACAGGAUAUCUAUGAUUUUUAUAUAGAGAAGGGUAUUCACAUGAGGAUCACCCAUGUAUAUACGAGGAAGUUGUG | – | – | 49 nM | 56 nM
AAAAAGUGAGGAUAUACAUGAAAAAAAAAAAAAAAAAAAAAACAUGAGGAUCACCCAUGUAGAAGGCGCAAAAA | 55.1 nM | 45.7 nM | – | –
UGAUUUCAUGUAGGAUAUGCUUGGCGUAGCUACGCAGAAGGACAUGAGGAUCACCCAUGUUUUAGCGUCUGAGUAUAGAUUCUU | 35.3 nM | 89.7 nM | – | –
UAAAUGUGAGGAUAUUCGUAGUACACGGAGACGUGUAUUACGGAGAAGGCACAUGAGGAUCACCCAUGUUCCUU | 22.2 nM | 166 nM | – | –
UAAUUAUUUGUGGUAAUACACUAUGAGGAUAUCAAGGAAUAUAACAUGAGGAUCACCCAUGUGAAUGAGAAGGCAUUAUUUAUA | – | – | 14.9 nM | 9.81 nM
AGCUCGGGUGCAGGAUAUCCGCCGGAUCGCAGUGGAGAAGGGCGCCAAGCGAACAUGAGGAUCACCCAUGUAUCGGAGCCGGAC | – | – | 55.6 nM | 11.1 nM
ACUGACAUGAGGAUCACCCAUGUCUUGAAUAGGUCAAAUUCACAGGAUAUGCACUUGGACAGGGUGCAGAAGGGUGAUGCAAUG | – | – | 57 nM | 12.2 nM
GGACGUCAGAUUAACAUGAGGAUCACCCAUGUCUUUUGACAUGAGGAUAUGCAACCUAAUUGGUUGCAGAAGGCAUGGACGUCC | – | – | 917 nM | 85.2 nM
CCUCCACAUGAGGAUCACCCAUGUCAGGAUAUCGUGUGUGCGUUUUCGGUCUUUCGCGCGAGAAGGGACGACUG | 30.2 nM | 33 nM | – | –
CGCUAGUCAGGAUAUACGAACAUGUCAAAAGACGUGAAGGGACAUGAGGAUCACCCAUGUAGAAGGGACUAGCC | 32.8 nM | 115 nM | – | –
UACUAAAAGGAGGAUAUCGUAUCGGAGACGAUACGAGAAGGCUUAACAUGAGGAUCACCCAUGUUCUUCAAUAU | 15.8 nM | 18.2 nM | – | –
GCAUUGAUAACAGGAUAUAUGUAUCCUACAUGAGGAUCACCCAUGUAGGUGAUCAGCCGCGAUAAGUAGAAGGGUUAUCAAUGC | – | – | 18 nM | 13.7 nM
AAAAGACAUGAGGAUCACCCAUGUAAAGACGUAGGAGGAUAUGUCUUGAAAAAAGACUUGACAGAAGGCCUGUGUC | – | – | 26.4 nM | 19 nM
